This is an account of results in ChEMBL document CHEMBL2311329, “Synthesis and biological evaluation of a folate-targeted rhaponticin conjugate” (Bioorg Med Chem, 2013).

Active and inactive are the calls of the source. No cut-off for these calls is given here.

The subject of one data set is KB. As to the kind of experiment: Antitumor activity against FR-positive human KB cells assessed as decrease in cell viability measured after 48 hrs by MTT proliferation assay. The data set is classed as functional, cell-based. In outline:
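Cells kept in folate-free RPMI with 10% heat-inactivated FCS. Seeded at 1.0 × 10^4 cells/well and left to adhere overnight. Medium then replaced with drug at 0.1–500 nM, with or without 0.01 mM FA competitor, for 48 h at 37 °C. MTT added for 3 h, formazan dissolved in DMSO, A570 read against a no-MTT baseline. Viability given as % of control; 5 repeats.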

In a further data set the test system is M109. As to the kind of experiment: In vivo antitumor activity against FR-positive mouse M109 cells implanted in Balb/c mouse assessed as decrease in tumor volume at 2 umol/kg, iv treated 33 days after implantation for TIW 3 week schedule. The data set is classed as functional, organism-based.
Data set [1] is described as follows: Half life in human serum at 37 degC. The data set is classed as ADME, cell-free. A digest of the protocol:
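Compound added to human serum at a final 200 µM and held at 37 °C in a water bath for up to 24 h. Samples taken at 1–3, 5, 8, 12, 18 and 24 h (n = 3). Compound recovered by solid-phase extraction after adding 6 M guanidine (pH 7.4), then measured by HPLC as % recovery.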

In another data set the test system is Mus musculus. Nature of the data set: Toxicity in FR-positive human KB cells implanted Balb/c mouse assessed as gross toxicity at 2 umol/kg, iv TIW 2 week schedule. The data set is classed as organism-based. The following applies: in vivo, 336 h. A digest of the protocol: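 Female Balb/c mice, 6–7 weeks old, on folate-free diet. 1 × 10^6 KB cells injected into the dorsal subcutis. Dosing began at tumor volumes of 50–110 mm³: 2 µmol/kg iv, three times a week for 2 weeks, alone or with 40-fold excess FA; PBS for controls. Caliper volumes (0.5 × L × W²) every 2–3 days; body weight followed. n = 5 per cohort.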

For the molecule `COc1ccc(/C=C/c2cc(O)cc(O[C@@H]3O[C@H](CN)[C@@H](O)[C@H](O)[C@H]3O)c2)cc1O`, in the data set with KB, the inhibition entry was “Active”.
The same measure, in the same setting: the entry for `COc1ccc(/C=C/c2cc(O)cc(O[C@@H]3O[C@H](CNC(=O)OCCSSc4ccccn4)[C@@H](O)[C@H](O)[C@H]3O)c2)cc1O` is “Active”.
One may read the half-life as how long it takes for the measured level to halve. Lower therefore signals fast loss. By IC50 is commonly meant the concentration needed to halve the response being measured. With `COc1ccc(/C=C/c2cc(O)cc(O[C@@H]3O[C@H](CO)[C@@H](O)[C@H](O)[C@H]3O)c2)cc1O` [RHAPONTIN], in the data set with M109, the inhibition entry is “Active”. In data set [1], this molecule gave a half-life of 3.5 h. The IC50 with KB is 34 nM. Moreover, the Activity result in the data set on Mus musculus is given as “Toxic”.
